pIC50: −log10 of the molar value. Calls of active or inactive are those of the source. No cut-off for these calls is given here. Residues, ends and D or L forms follow the SMILES beside them. *: point of attachment. Cbz = O=C(OCc1ccccc1)*; CH2F = FC*
Assays:
SF-188 [1] = assay: Inhibition of 20S-protopanaxadiol-induced activation of caspases in human SF188 cells; format: cell-based
SF-188 [2] = assay: Inhibition of TNF-alpha-induced apoptosis in human SF188 cells; format: functional, cell-based
SF-188 [3] = assay: Inhibition of cycloheximide-induced apoptosis in human SF188 cells; format: functional, cell-based
SF-188 [4] = assay: Inhibition of 20S-protopanaxadiol-induced apoptosis in human SF188 cells after 8 hrs by MTT assay; format: functional; set-up: scale not given: the % may be the effect or the level left
How it was run: (§1)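 SF188 cells were seeded at 2.5 × 10^5/mL 24 h before use. For the inhibitor arm, cells were pretreated for 2 h with various concentrations of Z-VAD-FMK, then 43.4 µM compound was added. Viability was read by MTT assay 8 h after compound addition.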

SF-188 [5] = assay: Cell viability in human SF188 cells in presence of Z-VAD-FMK; format: functional
SF-188 [6] = assay: Cell viability in human SF188 cells; format: functional; how it was run: as §1
SF-188 [7] = assay: Cell viability of human SF188 cells in presence of tBHQ, Z-VAD-FMK; format: functional
SF-188 [8] = assay: Induction of autophagy in human SF188 cells by MDC staining at 43.4 uM after 4 hrs; format: functional, cell-based
How it was run: (§2)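 SF188 and U87MG cells were treated with 43.4 or 108.4 µM compound for 4 h. Autophagic vacuoles were then visualized by monodansylcadaverine (MDC) staining.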

U-87 MG [9] = assay: Induction of autophagy in human U87MG cells by MDC staining at 43.4 uM after 4 hrs; format: functional, cell-based; settings: U-87MG ATCC; how it was run: as §2
U-87MG ATCC [10] = assay: Reduction of Akt phosphorylation in human U87MG cells after 7 hrs; format: cell-based
SF-188 [11] = assay: Reduction of Akt phosphorylation in human SF188 cells after 5 hrs; format: cell-based
SF-188 [12] = assay: Induction of autophagy in human SF188 cells by MDC staining at 108.4 uM after 4 hrs; format: functional, cell-based; how it was run: as §2
U-87 MG [13] = assay: Induction of autophagy in human U87MG cells by MDC staining at 108.4 uM after 4 hrs; format: functional, cell-based; settings: U-87MG ATCC; how it was run: as §2
Caspase-3 (Homo sapiens) = target: T1, Caspase-3 (Homo sapiens) (UniProt P42574); assay: Activation of caspase 3 in human SF188 cells at 108.4 uM; format: cell-based; settings: SF-188
T1 sequence (whole entry): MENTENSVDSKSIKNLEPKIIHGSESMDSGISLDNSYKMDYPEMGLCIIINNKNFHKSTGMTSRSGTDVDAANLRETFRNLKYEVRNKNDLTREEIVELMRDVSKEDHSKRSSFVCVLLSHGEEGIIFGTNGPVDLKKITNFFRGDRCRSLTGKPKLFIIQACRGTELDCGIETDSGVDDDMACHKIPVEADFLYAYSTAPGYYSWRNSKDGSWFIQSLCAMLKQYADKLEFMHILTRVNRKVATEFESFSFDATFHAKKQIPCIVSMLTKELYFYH
How it was run: (§3)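 Western blot of SF188 lysates after treatment with 108.4 µM compound, sampled at different time points or at different concentrations. 50 µg total protein loaded per lane. Pro-caspase and cleaved (active) caspase bands were detected, with actin as loading control.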

Caspase-8 (Homo sapiens) = Caspase-8 (Homo sapiens) (UniProt Q14790); assay: Activation of caspase 8 in human SF188 cells at 108.4 uM; format: cell-based; settings: SF-188; how it was run: as §3
Caspase-7 (Homo sapiens) = target: T2, Caspase-7 (Homo sapiens) (UniProt P55210); assay: Activation of caspase 7 in human SF188 cells at 108.4 uM; format: cell-based; settings: SF-188; how it was run: as §3
T2 sequence (whole entry): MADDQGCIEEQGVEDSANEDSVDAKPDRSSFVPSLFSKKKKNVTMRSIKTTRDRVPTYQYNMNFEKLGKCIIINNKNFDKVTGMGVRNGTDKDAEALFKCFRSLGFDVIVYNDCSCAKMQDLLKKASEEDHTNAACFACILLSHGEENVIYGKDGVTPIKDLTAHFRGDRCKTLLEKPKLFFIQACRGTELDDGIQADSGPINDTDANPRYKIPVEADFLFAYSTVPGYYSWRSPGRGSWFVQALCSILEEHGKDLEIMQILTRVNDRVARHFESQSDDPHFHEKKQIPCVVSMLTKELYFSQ

Caspase-9 (Homo sapiens) = target: T3, Caspase-9 (Homo sapiens) (UniProt P55211); assay: Activation of caspase 9 in human SF188 cells at 108.4 uM; format: cell-based; settings: SF-188; how it was run: as §3
T3 sequence (whole entry): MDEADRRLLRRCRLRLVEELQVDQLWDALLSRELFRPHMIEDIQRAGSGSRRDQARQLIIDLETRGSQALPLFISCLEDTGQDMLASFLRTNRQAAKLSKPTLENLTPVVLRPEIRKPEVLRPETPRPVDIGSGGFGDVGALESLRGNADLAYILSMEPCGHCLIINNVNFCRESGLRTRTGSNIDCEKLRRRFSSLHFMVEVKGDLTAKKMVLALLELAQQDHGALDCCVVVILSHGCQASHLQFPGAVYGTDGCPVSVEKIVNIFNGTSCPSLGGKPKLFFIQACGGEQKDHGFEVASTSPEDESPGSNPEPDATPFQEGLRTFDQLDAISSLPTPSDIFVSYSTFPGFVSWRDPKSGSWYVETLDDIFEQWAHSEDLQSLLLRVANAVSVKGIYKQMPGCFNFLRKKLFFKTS

[14] = Cytotoxicity against human SF188 cells at 43.4 uM after 24 hrs by MTT assay; format: cell-based; settings: sf-188, 24 h
How it was run: (§4)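 Glioma cells seeded at 2.5 × 10^5/mL 24 h before treatment, then exposed to a range of concentrations for 24 h. Viability was measured by MTT assay, and cell death was read from the 24 h dose-response curve.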

[15] = Cytotoxicity against human U87MG cells at 108.4 uM after 24 hrs by MTT assay; format: cell-based; settings: u-87mg atcc; how it was run: as §4
[16] = Cytotoxicity against human SF188 cells at 108.4 uM within 10 hrs by MTT assay; format: cell-based; settings: sf-188, 10 h
How it was run: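 Cells seeded at 2.5 × 10^5/mL 24 h beforehand were treated with 108.4 µM. Viability was measured by MTT assay at 1, 4, 6, 8, 10 and 24 h after treatment.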

[17] = Cytotoxicity against human SF188 cells after 24 hrs; format: cell-based; settings: SF-188, 24 h; how it was run: as §4
[18] = Cytotoxicity against human U87MG cells after 24 hrs; format: cell-based, U-87MG ATCC; settings: U-87 MG; how it was run: as §4
SF-188 [19] = assay: Induction of apoptosis in human SF188 cells at 108.4 uM within 3 hrs; format: functional
How it was run: (§5)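 SF188 or U87MG cells were treated with 108 µM compound and stained by TUNEL (ApopTag). Apoptotic cells were counted as % TUNEL-positive: at 3 h for SF188, at 7 h for U87MG. Untreated cells served as controls.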

U-87 MG [20] = assay: Induction of apoptosis in human U87MG cells at 108.4 uM within 7 hrs; format: functional, U-87MG ATCC; how it was run: as §5
U-87MG ATCC [21] = assay: Activation of caspases in human U87MG cells; format: cell-based
How it was run: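 Western blot of U87MG cells treated with 108.4 µM compound for up to 9 h, probing pro- and cleaved caspases-8 and -3. 50 µg protein per lane. Lysate from treated SF188 cells served as positive control and actin as loading control.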

SF-188 [22] = assay: Increase in superoxide anion level in human SF188 cells after 2 hrs; format: functional, cell-based
How it was run: (§6)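 Superoxide anion was measured by dihydroethidine (HE) fluorescence using flow cytometry in SF188 or U87MG cells 2 h after treatment at several concentrations. Result is reported as the percentage of HE-positive cells.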

U-87 MG [23] = assay: Increase in superoxide anion level in human U87MG cells after 2 hrs; format: functional, cell-based; settings: U-87MG ATCC; how it was run: as §6
SF-188 [24] = assay: Cell viability in human SF188 cells in presence of tBHQ at 86.8 uM; format: functional

Sequence of Caspase-8 (Homo sapiens) (Q14790 217-374 limits assumed): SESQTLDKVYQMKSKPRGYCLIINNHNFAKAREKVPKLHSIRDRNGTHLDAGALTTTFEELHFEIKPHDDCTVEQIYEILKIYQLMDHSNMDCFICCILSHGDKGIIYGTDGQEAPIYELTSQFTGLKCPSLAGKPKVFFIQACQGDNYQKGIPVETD
Sequence of Caspase-8 (Homo sapiens) (Q14790 385-479 limits assumed): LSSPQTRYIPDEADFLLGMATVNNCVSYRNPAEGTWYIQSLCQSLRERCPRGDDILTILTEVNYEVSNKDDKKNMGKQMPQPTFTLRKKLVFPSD

For `CC(C)[C@H](NC(=O)OCc1ccccc1)C(=O)N[C@@H](C)C(=O)N[C@@H](CC(=O)O)C(=O)CF` (Cbz-Val-Ala-Asp-CH2F), the Activity (SF-188 [1]) was “Active”, the Activity (SF-188 [2]) was “Active” and the Activity (SF-188 [3]) was “Active”. For the same compound, the Activity (SF-188 [4]) was 44.72%.
In the case of `CC(C)=CCC[C@](C)(O)[C@H]1CC[C@]2(C)[C@@H]1[C@H](O)C[C@@H]1[C@@]3(C)CC[C@H](O)C(C)(C)[C@@H]3CC[C@]12C`, the Activity (SF-188 [5]) was 36%, the Activity (SF-188 [6]) was 16.5% and the Activity (SF-188 [7]) was 89.4%. For the same compound, the Activity (SF-188 [8]) was “Active”, the Activity (U-87 MG [9]) was “Active” and the Activity (U-87MG ATCC [10]) was “Dose-dependent effect”. For the same compound, the Activity (SF-188 [11]) was “inactive”, the Activity (SF-188 [12]) was “Active” and the Activity (U-87 MG [13]) was “Active”. The Activity (Caspase-3 (Homo sapiens)) was “Active”, the Activity (Caspase-8 (Homo sapiens)) was “Active” and the Activity (Caspase-7 (Homo sapiens)) was “Active”. For the same compound, the Activity (Caspase-9 (Homo sapiens)) was “Active”, the Activity [14] was 100% and the Activity [15] was 90%. For the same compound, the Activity [16] was 90%, the pIC50 [17] was 4.62 and the pIC50 [18] was 4.42. The Activity (SF-188 [19]) was 42.67%, the Activity (U-87 MG [20]) was 51.01% and the Activity (U-87MG ATCC [21]) was “inactive”. For the same compound, the Activity (SF-188 [22]) was “Active”, the Activity (U-87 MG [23]) was “Active” and the Activity (SF-188 [24]) was 30.46%.
